# XBP1 UPR activ – activators of adaptive arm of unfolded protein response (XBP1); CHO-XBP1 luciferase reporter, IRE1-XBP1 UPR activation, luminescence; percent of tunicamycin response, DMSO as zero; 330,000 compounds, 0.33% hits; activation, % at 20 µM;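 active means versus positive control, 20 µM dose yields 30% or more activation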;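 further: 100% = tunicamycin at 10 µg/mL and 0% = DMSO only wells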
#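 Assay system: IRE1-XBP1 luciferase reporter CHO line. Input: 1000 cells/well. Buffer or medium: F12 with 10% serum. Doses: 20 µM, 1% DMSO. Times: overnight seeding at 37 °C, 6 h compound treatment at 37 °C. Technique: Steady-Glo luciferase glow luminescence, 10 min after reagent addition.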
# tim23-1 inh – inhibits growth of tim23-1 mutant yeast; inhibition, % at 20 µM; AID 463212; S. cerevisiae tim23-1 growth, BacTiter-Glo luminescence, 24 h; 330,000 compounds, 1.3% hits;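 active means growth inhibition of the mutant yeast at or above 50%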;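 further: temperature-sensitive mutant grown at 25 °C; plate controls were DMSO-treated mutant yeast for no effect and medium wells lacking yeast for full effect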
# TIM10 inh – TIM10 yeast growth inhibition; 330,000 compounds, 1.4% hits; S. cerevisiae TIM10 strain growth, BacTiter-Glo luminescence, 24 h; inhibition, % at 10 µM; AID 463195;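 active means inhibition of 40% or more at the single tested concentration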;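 further: wild-type TIM10 isogenic control strain grown at permissive 25 °C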
# tim10-1 inh – tim10-1 yeast growth inhibition; S. cerevisiae tim10-1 ts strain growth, BacTiter-Glo, 24 h; inhibition, % at 20 µM; 330,000 compounds, 2.2% hits; AID 463190;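 active means inhibition of at least 40%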;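 further: mutant grown at 25 °C; 0% = DMSO wells with yeast and 100% = wells holding no yeast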
# CHOP UPR activ – activators of apoptotic arm of unfolded protein response (CHOP). CHO-CHOP luciferase reporter, UPR activation, luminescence; percent of tunicamycin response over DMSO baseline. activation, % at 10 µM. 330,000 compounds, 0.34% hits. AID 449763;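 active means at 10 µM dose, activation of 40% or more, normalized to positive control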;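 further: 100% = tunicamycin at 10 µg/mL and 0% = DMSO alone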
#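 Test system: CHO CHOP reporter cells. Input: 500 CHO-CHOP cells per well. Medium: F12 with 10% FBS. Technique: luciferase luminescence. Measure: percent activation relative to tunicamycin control. Dosing: 10 µM compound, 0.5% DMSO. Timing: 16-18 h cell attachment, then 6 h compound exposure, 37 °C.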
# tim10-1 conf – tim10-1 yeast growth inhibition, confirmed. shares compounds with tim10-1 inh. S. cerevisiae tim10-1 ts strain growth, BacTiter-Glo, 24 h. inhibition, % at 20 µM. 7,400 compounds, 56% hits. AID 463213;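 active means inhibition of yeast growth at or above a set limit in either of two repeat tests at 20 µM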;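 further: tim10-1 mutant grown at permissive 25 °C to find synthetic lethal compounds; 0% = DMSO yeast wells and 100% = medium wells without yeast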
# TIM10 conf – TIM10 yeast growth inhibition, confirmed | 4,600 compounds, 63% hits | inhibition, % at 10 µM | shares compounds with TIM10 inh | S. cerevisiae tim10 strain growth, BacTiter-Glo luminescence, 24 h;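 active means inhibition of yeast growth at or above a set limit in either of two replicates at 10 µM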;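 further: this counterscreen used the strain with wild-type TIM10; 0% = yeast with DMSO and 100% = medium wells lacking yeast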
# tim23-1 confirm – tim23-1 yeast growth inhibition, confirmed | shares compounds with tim23-1 inh | S. cerevisiae tim23-1 growth, BacTiter-Glo luminescence, 24 h | inhibition, % at 20 µM | 4,400 compounds, 83% hits;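 active means inhibition above about 39% in either of two replicate wells at 20 µM, limit read from the data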;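 further: temperature-sensitive tim23-1 mutant grown at 25 °C; 0% = DMSO wells with yeast and 100% = medium wells without yeast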
# An asterisk follows results filed as active; nt = no result shown. Sampled rows, rich in hits. Any-hit rate of the full collection: about 3.9%.
SMILES,XBP1 UPR activ,tim23-1 inh,TIM10 inh,tim10-1 inh,CHOP UPR activ,tim10-1 conf,tim23-1 confirm,others
COc1ccc(OC)c(S(=O)(=O)n2nnc3cc(Cl)ccc32)c1,-2.7,9.6,0.3,19.4,-1.1,nt,nt,
CCc1ccc(NC(=O)c2cc(S(=O)(=O)N3CCc4ccccc43)cn2C)cc1,-6.1,0.6,-10.4,-1.0,2.9,nt,nt,
CC1=NN(C(N)=S)C(=O)C1N=Nc1ccc(Cl)cc1Cl (stereo not drawn),-1.0,64.1*,46.4*,57.0*,5.5,55.8*,73.2*,TIM10 conf=58.0*
Cc1cc2nsnc2c(S(=O)(=O)N2CCN(C)CC2)c1C,6.1,16.2,-14.8,16.5,1.5,nt,nt,
Cn1nnnc1Sc1ncnc2scc(-c3ccc(-c4ccccc4)cc3)c12,0.2,37.8,6.1,14.6,4.7,nt,nt,
O=C(c1ccccc1)c1coc2c1C(=O)c1ccccc1C2=O,4.4,66.3*,72.8*,81.5*,-0.5,76.0*,79.3*,TIM10 conf=68.7*
CC(=O)/C=C/c1ccc2ccccc2n1,-5.7,70.6*,59.1*,65.2*,-0.1,65.1*,81.8*,TIM10 conf=59.6*
CCOC(=O)c1c(-c2ccc(C)o2)csc1NC(=O)CN1CCOCC1,5.5,0.5,18.5,17.2,0.1,nt,nt,
CC(C)N(CCC(=O)c1ccc2ccccc2c1)Cc1ccccc1,-10.5,57.8*,27.7,92.3*,24.5,92.4*,86.0*,
COCC(CN1CCN(C2=NS(=O)(=O)c3ccccc32)CC1)OC(=O)c1ccccc1 (stereo not drawn),4.9,4.0,13.6,-11.8,0.0,nt,nt,
O=c1c2c([N+](=O)[O-])cc([N+](=O)[O-])cc2sn1-c1ccc(Br)cc1,-0.6,54.4*,19.3,85.0*,1.7,93.4*,70.2*,
O=C(Nc1ccccc1)C1C(c2ccccc2)C1(Cl)Cl (stereo not drawn),-3.1,55.0*,25.4,43.5*,0.5,24.1,47.5*,
O=C(N/N=C/C(Cl)=C/c1ccccc1)c1ccncc1,0.7,2.1,8.6,-14.3,3.8,nt,nt,
Cc1nnc(C)n1/N=C/c1cc(Br)cc(Br)c1O,-0.6,62.5*,62.8*,56.2*,-1.7,32.4*,85.2*,TIM10 conf=-0.3
O=c1nc2s/c(=C\c3ccco3)c(=O)n2nc1Cc1ccc(F)cc1,3.3,53.3*,78.1*,70.6*,2.0,75.6*,-8.2,TIM10 conf=79.6*
O=C1OC(c2ccc(F)cc2)=N/C1=C\C=C/c1ccccc1,1.4,76.3*,37.3,50.4*,0.8,39.9*,-35.0,
S=c1[nH]nc(-c2ccncc2)n1/N=C/C(Cl)=C\c1ccccc1,3.5,58.3*,66.7*,55.7*,2.4,49.5*,48.2*,TIM10 conf=57.7*
CO/N=C\CC(=O)Nc1ccc(Oc2ccccc2)cc1,7.0,17.9,-20.2,-12.6,3.5,nt,nt,
O=c1c2ccccc2ncn1Cc1cccc2ccccc12,11.2,23.5,28.8,13.8,-1.1,nt,nt,
O=C(Oc1ccc(Br)cc1C(=S)N1CCOCC1)c1ccc([N+](=O)[O-])cc1[N+](=O)[O-],1.1,67.4*,68.0*,71.2*,12.8,77.4*,84.4*,TIM10 conf=78.0*
CN(C)c1ccc(-c2n[nH]c(=S)n2-c2ccccc2)cc1,1.1,16.0,2.2,30.1,0.5,nt,nt,
Cc1nn(Cc2ccccc2)c(C)c1CNC(=O)CN=C1NS(=O)(=O)c2ccccc21,-2.6,-8.5,-1.7,-2.6,-0.1,nt,nt,
Fc1ccc(CN2CCN(c3ncnc4scc(-c5ccc(F)cc5)c34)CC2)cc1,3.8,53.7*,25.7,49.9*,6.3,45.7*,53.5*,
Oc1c(Br)cc(Br)cc1/C=N/n1c(-c2ccccc2)n[nH]c1=S,0.6,79.7*,39.5,66.0*,-0.4,49.5*,88.1*,
CCCCCCN(C(=O)CCCCCN1C(=O)NC(c2ccc(-c3ccccc3)cc2)C(C(=O)OCc2ccccc2)=C1C)C(C)C(=O)NCCCC (stereo not drawn),-1.0,-3.9,7.6,2.7,2.0,nt,nt,
O=C1CCCN1CCCNc1ccc2nnc(CCC(=O)N3CCN(c4ccccc4)CC3)n2n1,-2.8,-10.4,-3.7,0.6,3.6,nt,nt,
O=[N+]([O-])c1ccc(/C=N/Nc2nc(N3CCCCC3)nc(N3CCCCC3)n2)o1,2.9,50.0*,47.8*,55.2*,5.7,45.8*,44.1*,TIM10 conf=20.9
